Key:
[1] = Chemical stability of the compound in phosphate buffer at pH 8 assessed as compound remaining at 0.1 uM after 240 hrs by RP-HPLC analysis; format: physicochemical; settings: read-out: Stability
Summary of the method: (§1)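 Conjugates at 0.1 µM were incubated at 37 °C in 20 mM phosphate buffer at pH 2.0, 7.0 or 8.0. Intact conjugate was measured by RP-HPLC: RP18 column, methanol/0.05 mol/l KH2PO4 pH 3.0 (60:40), 1.0 ml/min, UV 256 nm, 25 °C. Results are % remaining, mean ± SD.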

HEK293 = assay: Cytotoxicity against HEK293 cells assessed as cell viability at 2 to 32 ug/ml after 24 hrs by MTT assay; format: cell-based; settings: human, hek293, 24 h
Summary of the method: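 HEK293 cells were seeded at 2500/well and grown 24 h before compound exposure. The figure legend gives 24 h exposure; the methods give 48 h. MTT (5 mg/ml) was then added for 2.5 h at 37 °C. Formazan was dissolved in DMSO and read at 570 nm. Viability is % of control cells, mean ± SD, n = 3.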

Mus musculus [2] = assay: Antiinflammatory activity in Kunming mouse assessed as inhibition of xylene-induced auricle tumefaction at 25 uM/kg, tid qd for 5 days relative to control; format: functional
Summary of the method: (§2)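 Male Kunming mice (18–22 g), 10 per group, with 0.9% NaCl as the blank group. Dosing was once daily for 5 days (table footnote); the methods say t.i.d. Drug was given at molar equivalence to naproxen. 1 h after the last dose, a 7 mm xylene-soaked filter was held on the right ear for 30 s. Mice were killed 30 min later and 7 mm ear discs punched. Inhibition % = (1 − a/b)×100.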

[3] = Chemical stability of the compound in phosphate buffer at pH 2 assessed as compound remaining at 0.1 uM after 240 hrs by RP-HPLC analysis; format: physicochemical; settings: read-out: Stability; summary of the method: as §1
[4] = Chemical stability of the compound in phosphate buffer at pH 8 assessed as compound remaining at 0.1 uM after 48 hrs by RP-HPLC analysis; format: physicochemical; settings: read-out: Stability; summary of the method: as §1
[5] = Chemical stability of the compound in phosphate buffer at pH 2 assessed as compound remaining at 0.1 uM after 48 hrs by RP-HPLC analysis; format: physicochemical; settings: read-out: Stability; summary of the method: as §1
[6] = Chemical stability of the compound in phosphate buffer at pH 7 assessed as compound remaining at 0.1 uM after 240 hrs by RP-HPLC analysis; format: physicochemical; settings: read-out: Stability; summary of the method: as §1
[7] = Chemical stability of the compound in phosphate buffer at pH 7 assessed as compound remaining at 0.1 uM after 48 hrs by RP-HPLC analysis; format: physicochemical; settings: read-out: Stability; summary of the method: as §1
Mus musculus [8] = assay: Gastrointestinal toxicity in Kunming mouse assessed as ulcer index at 200 mg/kg, po after 4 hrs; format: organism-based; set-up: dose 200 mg/kg, route oral; settings: in vivo
Summary of the method: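 Kunming mice of either sex (18–22 g), 10 per group, were fasted 24 h. A 200 mg/kg oral dose was given as a suspension in 1% methylcellulose, and mice were killed after 4 h. Stomachs were fixed 30 min in 10% formaldehyde, opened along the greater curvature and lesion lengths measured under magnification. UI = summed lesion length (mm) per group divided by 10 animals.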

Mus musculus [9] = assay: Antiinflammatory activity in Kunming mouse assessed as inhibition of xylene-induced auricle tumefaction at 22.2 uM/kg, tid qd for 5 days relative to control; format: functional; summary of the method: as §2

remaining at 240 h, 0.1 µM [1]	remaining at 240 h, 0.1 µM [3]	remaining at 48 h, 0.1 µM [4]	remaining at 48 h, 0.1 µM [5]	remaining at 240 h, 0.1 µM [6]	remaining at 48 h, 0.1 µM [7]	SMILES	Activity (HEK293)	inhibition (INH) (Mus musculus [2])	UI (Mus musculus [8])	inhibition (INH) (Mus musculus [9])
89.4%	93.1%	91.2%	97.1%	96.1%	97.6%	COc1ccc2cc(C(C)C(=O)NCCCCC(NC(=O)C(C)c3ccc4cc(OC)ccc4c3)C(=O)NCCCCC(NC(=O)C(CCCCNC(=O)C(C)c3ccc4cc(OC)ccc4c3)NC(=O)C(C)c3ccc4cc(OC)ccc4c3)C(=O)NCCCCC(NC(=O)C(CCCCNC(=O)C(CCCCNC(=O)C(C)c3ccc4cc(OC)ccc4c3)NC(=O)C(C)c3ccc4cc(OC)ccc4c3)NC(=O)C(CCCCNC(=O)C(C)c3ccc4cc(OC)ccc4c3)NC(=O)C(C)c3ccc4cc(OC)ccc4c3)C(=O)OCc3ccccc3)ccc2c1 (centres undefined)	Non-toxic	48.18%	6.21	–
79.4%	72.3%	97.3%	95.7%	95.9%	96.2%	COc1ccc2cc(C(C)C(=O)OCCN(CCOC(=O)C(C)c3ccc4cc(OC)ccc4c3)CCC(=O)OCCN(CCOC(=O)CCN(CCOC(=O)C(C)c3ccc4cc(OC)ccc4c3)CCOC(=O)C(C)c3ccc4cc(OC)ccc4c3)CCC(=O)OCCN(CCOC(=O)CCN(CCOC(=O)CCN(CCOC(=O)C(C)c3ccc4cc(OC)ccc4c3)CCOC(=O)C(C)c3ccc4cc(OC)ccc4c3)CCOC(=O)CCN(CCOC(=O)C(C)c3ccc4cc(OC)ccc4c3)CCOC(=O)C(C)c3ccc4cc(OC)ccc4c3)CCC(=O)OCc3ccccc3)ccc2c1 (centres undefined)	Non-toxic	39.62%	6.93	–
–	–	–	–	–	–	COc1ccc2cc([C@H](C)C(=O)O)ccc2c1 [NAPROXEN]	Non-toxic	–	8.26	–
79.4%	89.9%	94.5%	97.2%	98.4%	99.1%	COc1ccc2cc(C(C)C(=O)OCC(COC(=O)C(C)c3ccc4cc(OC)ccc4c3)(COC(=O)C(C)c3ccc4cc(OC)ccc4c3)NC(=O)CCC(=O)OCC(COC(=O)CCC(=O)NC(COC(=O)C(C)c3ccc4cc(OC)ccc4c3)(COC(=O)C(C)c3ccc4cc(OC)ccc4c3)COC(=O)C(C)c3ccc4cc(OC)ccc4c3)(COC(=O)CCC(=O)NC(COC(=O)C(C)c3ccc4cc(OC)ccc4c3)(COC(=O)C(C)c3ccc4cc(OC)ccc4c3)COC(=O)C(C)c3ccc4cc(OC)ccc4c3)NC(=O)OCc3ccccc3)ccc2c1 (centres undefined)	Non-toxic	–	5.94	49.64%

— ChEMBL document CHEMBL2396524, “Design, synthesis and biological evaluation of enzymatically cleavable NSAIDs prodrugs derived from self-immolative dendritic scaffolds for the treatment of inflammatory diseases” (Bioorg Med Chem, 2013)
